An excerpt weighted towards active compounds, which were near 1.9% of everything screened.
PTPN22 act: increases human PTPN22 phosphatase activity; Q9Y2R2; recombinant LYP, DiFMUP fluorescence; 0 = plate median, 100 = signal doubled; activation, % at 2 µM; 96,000 compounds, 0.11% hits; AID 697;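 active = activation at 2 µM above a set limit, the mean plus 5 SD, cut at about 37% in these data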
Rev-RRE block: inhibitors of HIV-1 Rev-RRE RNA interaction. P05866. Rev peptide-RRE RNA binding, FRET. inhibition, % at 8 µM. 97,000 compounds, 0.79% hits;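 active = inhibition above the screen-wide mean plus 3 SD, cut at about 35% in these data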;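 also: 0% = median DMSO wells and 100% = median Neomycin B control wells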
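System: Cy5-labelled duplex RRE RNA binding fluorescein-labelled HIV Rev peptide; Signal: fluorescein-to-Cy5 FRET, 480 nm excitation; Also added: labelled Rev peptide; Compound: one concentration, 8 µM nominal; Buffer or medium: HEPES pH 7.5 salt buffer with EDTA; Read-out: % inhibition of FRET ratio versus controls; Schedule: 5 min preincubation and 15 min binding, 25 °C.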
LYP inh 2: blocks human PTPN22 phosphatase activity | Q9Y2R2 | inhibition, % at 2 µM | AID 640 | 96,000 compounds, 0.21% hits | recombinant LYP catalytic domain, DiFMUP fluorescence;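 active = inhibition at 2 µM at or above a set limit, the screen mean plus 3 SD, cut at about 24% in these data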;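 also: 0% = DMSO with enzyme and 100% = enzyme fully blocked by orthovanadate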
FAK blocker: FAK (human) kinase inhibition | biochemical FAK kinase activity assay | 97,000 compounds, 0.84% hits | inhibition, %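 (tested at 7 µM)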 | Q05397 | AID 727;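 also: 0% = DMSO and 100% = reference compound high control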
EphB4 ephrin blk: antagonists of human EphB4-ephrin-B2 interaction; EphB4 LBD / TNYL-RAW-Alexa532 peptide, fluorescence polarization; inhibition, % at 7 µM; 97,000 compounds, 0.15% hits; AID 720;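 active = inhibition above the screen-wide mean inhibition plus 3 SD, cut at about 15% in these data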;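 also: 0% = DMSO wells and 100% = excess unlabeled TNYL-RAW peptide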
Target sequence (P54760 whole entry, looked up, the tested form may be a part): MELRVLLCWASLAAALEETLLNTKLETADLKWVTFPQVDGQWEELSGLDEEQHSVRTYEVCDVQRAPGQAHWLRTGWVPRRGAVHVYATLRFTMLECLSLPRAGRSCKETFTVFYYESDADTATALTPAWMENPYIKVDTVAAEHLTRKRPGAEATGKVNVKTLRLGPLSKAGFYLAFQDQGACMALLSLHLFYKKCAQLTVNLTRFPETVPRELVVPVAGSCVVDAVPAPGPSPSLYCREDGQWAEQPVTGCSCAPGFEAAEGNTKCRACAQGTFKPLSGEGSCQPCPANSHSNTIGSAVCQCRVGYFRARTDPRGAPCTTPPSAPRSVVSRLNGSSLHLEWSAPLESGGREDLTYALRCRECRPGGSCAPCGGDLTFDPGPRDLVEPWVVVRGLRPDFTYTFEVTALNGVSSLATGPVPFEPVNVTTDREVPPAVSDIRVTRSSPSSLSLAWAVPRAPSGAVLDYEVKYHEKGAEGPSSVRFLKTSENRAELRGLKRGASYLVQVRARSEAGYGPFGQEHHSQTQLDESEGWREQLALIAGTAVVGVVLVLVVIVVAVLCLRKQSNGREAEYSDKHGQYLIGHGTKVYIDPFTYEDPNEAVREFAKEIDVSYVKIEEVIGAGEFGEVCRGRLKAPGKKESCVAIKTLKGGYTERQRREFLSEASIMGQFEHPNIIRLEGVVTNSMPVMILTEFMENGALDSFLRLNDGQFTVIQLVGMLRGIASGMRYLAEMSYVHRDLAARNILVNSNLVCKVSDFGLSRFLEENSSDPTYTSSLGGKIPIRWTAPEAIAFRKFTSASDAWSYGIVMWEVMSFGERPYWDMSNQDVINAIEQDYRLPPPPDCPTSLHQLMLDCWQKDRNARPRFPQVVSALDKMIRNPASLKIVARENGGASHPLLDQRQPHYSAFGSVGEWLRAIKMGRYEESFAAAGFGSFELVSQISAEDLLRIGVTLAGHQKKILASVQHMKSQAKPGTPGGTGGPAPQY
FAK inh conf: confirmation of human focal adhesion kinase (FAK) inhibitors | shares compounds with FAK blocker | inhibition, % at 7 µM | 750 compounds, 28% hits | FAK kinase biochemical inhibition assay
Numbers without * were called inactive; x = no result shown; [ ] = another dose, or the depositor's remark. Rule as the data show it, unless noted: active = inhibition above about 19%; inactive = the rest.

SMILES	PTPN22 act	Rev-RRE block	LYP inh 2	FAK blocker	EphB4 ephrin blk	FAK inh conf
CCC(C)NC(=O)c1ccccc1NC(=O)CN(c1ccc(OC)cc1)S(C)(=O)=O (configuration not stated)	10	1	-9	0	-6	x
CCC(C)NCCCCOc1ccc(C)cc1[N+](=O)[O-] (configuration not stated)	4	-2	-4	-2	-7	x
CCOc1ccc2nc(SCC(=O)N3CCCCCC3)c(C#N)cc2c1	-10	9	13	25*	1	9
COc1ccc(C(=O)Nc2ccc(N3CCCC3)cc2)cc1	-13	3	15	32*	2	13
O=C(Nc1ccncc1)C1CC1c1ccccc1 (configuration not stated)	-4	3	7	1	-4	x
CC(Sc1nnc(Cc2cccs2)n1C1CCCCC1)C(N)=O (configuration not stated)	11	4	-8	26*	2	-1
O=c1[nH]c2ccccc2n1CCCSc1cnc2ccccc2n1	8	12	-12	42*	-10	14
COc1ccc(CCNC(=O)CSc2nncn2N)cc1OC	2	9	2	-3	-8	x
CC(C)CC(=O)Nc1ccccc1-c1nnn(CC(=O)N2CCOCC2)n1	-1	5	5	2	4	x
Nc1[nH]nc2nc(N3CCOCC3)nc(-c3ccccc3)c12	-9	9	9	24*	-6	4
Cc1ccc(CSCC(=O)N/N=C/c2ccc(OCC(=O)Nc3ccc(C)cc3)cc2)cc1	0	3	2	26*	-11	12
CCCCCCC(=O)c1c(C)[nH]c(C(=O)OCC)c1C	-2	9	8	10	7	x
Cc1nn(CC(=O)Nc2ccc3c(c2)oc2ccccc23)c(=O)c2ccccc12	0	0	-1	29*	-6	16
CCOc1ccc(N=C2NC(=O)S/C2=C\c2ccc(Cl)cc2)cc1	-22	4	26*	33*	-1	51*
CC(C)(C)C(=O)NC(=C(Cl)Cl)P(=O)(O)O	-5	8	4	66*	3	52*
CC(=O)Nc1ccccc1Nc1cc(C#N)c(C#N)cc1[N+](=O)[O-]	0	4	5	0	2	x
COC(=O)c1ccc(Oc2c(C)oc3c(CN4CCN(C)CC4)c(O)ccc3c2=O)cc1	0	3	0	0	-6	x
COc1ccc(NC(=O)Nc2ccccc2C(=O)N2CCCC2)cc1	1	4	-2	1	4	x
O=C(COC(=O)C1CC2C=CC1C2)NCc1ccco1 (configuration not stated)	-3	-9	0	30*	-3	3
COc1ccc2nc(-c3ccco3)c(-c3ccco3)nc2c1	-16	7	16	67*	4	3
Cc1ccc2cc(C)c3nnc(SCC(=O)Nc4nc5c(s4)CCCC5)n3c2c1C	-5	5	8	0	1	x
C=CCn1c(SCC(=O)c2ccc(CNC(C)=O)o2)nc2scc(C3CC3)c2c1=O	-1	6	0	27*	-5	2
COc1ccc(-c2nc(-c3ccccc3)c(-c3cccs3)[nH]2)cc1OC	-4	2	1	24*	6	17
Cc1cc(C)c(S(=O)(=O)NCc2cn3c(C)csc3n2)c(C)c1	10	-3	-12	5	-6	x
O=C(CN1C(=O)C2C3C=CC(C3)C2C1=O)NCc1ccco1 (configuration not stated)	-8	7	9	-1	1	x
SMILES	PTPN22 act	Rev-RRE block	LYP inh 2	FAK blocker	EphB4 ephrin blk	FAK inh conf
CC(C)(C)C(=O)NC(=S)Nc1ccccc1C(=O)Nc1ccccc1	2	1	0	2	2	x
CCOC(=O)CSc1nc(C2CC2)nc2ccccc12	10	3	-12	67*	2	65*
CCc1ccc2c(c1)CCCN2C(=O)c1ccccc1C(=O)O	-6	14	6	23*	0	3
COc1cc(OC)cc(C(=O)OCc2cc3ccccc3[nH]c2=O)c1	2	1	-5	-48	7	x
Cc1ccc2nc(/C(C#N)=C\c3ccc(N4CCCCC4)c([N+](=O)[O-])c3)[nH]c2c1	-6	11	6	24*	4	18
O=C(O)CSc1ncnc2nc[nH]c12	5	5	-8	0	-2	x
CCOC(=O)/C(C#N)=C\c1ccc(CC)s1	-7	6	10	-5	1	x
Cc1ccccc1P(=O)(CO)c1ccccc1C	-9	9	8	0	5	x
COc1ccc2c(c1OC)C(=O)N(C(C)C(=O)O)C2=O (configuration not stated)	1	1	-1	1	-2	x
CCOc1c(Br)cc(C2NS(=O)(=O)N=C3CCCCCN32)cc1OC (configuration not stated)	-13	1	10	47*	2	0
NC(=S)NNC(=O)c1ccccc1	6	3	-2	-2	-10	x
Oc1ccc(Br)cc1/C=N/n1cnc2ccccc21	-1	6	1	19*	10	6
N#Cc1c(-c2ccco2)cc(-c2cccnc2)nc1N	-1	14	-1	20*	0	6
O=C1CCCN1CCCNc1ncnc2c1[nH]c1ccc(Cl)cc12	6	12	-2	29*	2	4
CCCOc1ccc(N)cc1N	-4	101*[fluorescence artefact?]	3	22*	11	0
O=C1c2ccccc2C(=O)N1CCn1c(=O)oc2ccccc21	6	11	-5	3	7	x
Cc1ccc(-n2c(=O)c3sccc3n(CC(=O)NCc3ccco3)c2=O)cc1F	-3	3	7	-6	7	x
CCOc1ccccc1CN1C(=O)c2ccccc2C1C(=O)NC(C)CC (configuration not stated)	18	2	-16	-4	-13	x
CCC1(CC)NC(=O)N(CC(=O)Nc2sc3c(c2C(N)=O)CCC3)C1=O	-6	15	3	28*	-3	6
O=C(O)CCC(NS(=O)(=O)c1ccc(-c2ccccc2)cc1)C(=O)O (configuration not stated)	-4	8	0	-4	-1	x
O=C(Nc1ccccc1C(=O)NCc1ccc(Cl)cc1)c1ccco1	-4	12	-1	27*	7	2
CCCN1C(=O)C(O)(C2CC(=O)CC(C)(C)O2)c2ccccc21 (configuration not stated)	-3	5	0	0	0	x
CCOC(=O)CSc1nc(C(C)C)nc2ccccc12	4	7	-4	37*	9	24*
Cc1ccc(NC(=O)/C(=C\c2ccccc2)NC(=O)/C=C/c2ccccc2)cc1	-3	3	7	-2	6	x
CCc1ccc(/C=C2\CN(CC)Cc3c2nc2ccccc2c3C(=O)O)cc1	-4	40*	8	51*	-1	8
Nc1nc(-c2ccco2)c(-c2ccco2)s1	0	13	0	8	6	x
